Assay results gathered from unrelated publications.
Compare with care: the assays were run in different laboratories.
Target: Serine/threonine-protein kinase/endoribonuclease IRE1 (ERN1, Homo sapiens, UniProt O75460)

SMILES | read-out | mode | method | cell line | tested at | measurement | value
O=S(=O)(NC1CCC(c2cc(F)ccc2F)(S(=O)(=O)c2ccc(Cl)cc2)CC1)C(F)(F)F (stereo not shown) | cell-free assay |  | competition with immobilised ligand |  | 1 µM | remaining binding | 100%
Cc1cnc(NC2CCOCC2)nc1-n1cnc(C(=O)NC(CN)c2cc(F)cc(Cl)c2)c1 (stereo not shown) | enzyme activity | inhibitor | radiometric |  | 1 µM | remaining activity | 99%
CCN1CCN(Cc2ccc(NC(=O)c3ccc(C)c(Oc4ccnc5[nH]ccc45)c3)cc2C(F)(F)F)CC1 | target engagement in cells | inhibitor | chemoproteomics | Huh-7 | 10 µM | inhibition | -12.6%
COc1cccc2c(NCc3ccccc3)nc(-n3c(N)nc4ccccc43)nc12 | target engagement in cells | inhibitor | chemoproteomics |  | 20 mM | inhibition | -6.5%
O=C(Nc1cnn(-c2csc(C(=O)NC3COC3)c2)c1)Nc1ccccc1Cl | enzyme activity | inhibitor |  |  | 5 µM | remaining activity | 94.3%
COc1cc(Cl)c(C(=O)N[C@@H](CN[C@H]2CC[C@@H](N)CC2)Cc2ccc(C#N)cc2)cc1-c1ccc(CN[C@H](C)c2ccc(C)cc2)o1 | enzyme activity | inhibitor |  |  | 1 µM | remaining activity | 93%
CN([C@@H]1CCc2c(CC(=O)O)c3ccccc3n2C1)S(=O)(=O)c1ccc(F)cc1 | cell-free assay |  | competition with immobilised ligand |  | 1 µM | remaining binding | 94%
Cc1ccc(C(=O)Nc2ccc(CN3CCN(C)CC3)c(C(F)(F)F)c2)cc1C#Cc1cnc2cccnn12 | enzyme activity | inhibitor |  |  | 23.5 nM | remaining activity | 81%
Cc1ccc(C(=O)NCc2ccsc2)cc1C#Cc1cn(C(C)C)c2ncnc(N)c12 | enzyme activity | inhibitor |  |  | 1 µM | activity vs control | 100%
Cc1sc(C(=O)NC2COC2)cc1-n1cc(NC(=O)Nc2c(F)cccc2Cl)cn1 | enzyme activity | inhibitor |  |  | 10 µM | remaining activity | 94.1%
CN1CC(Oc2cnc(C#N)cc2-c2ccn3nc(NC(=O)C4CC4)cc3c2)C1 | enzyme activity | inhibitor |  |  | 1 µM | inhibition | 4%
Cc1ccc(NC(=O)c2ccc(C)c(C(F)(F)F)c2)cc1C#Cc1nn(C2CCC(O)CC2)c2ncnc(N)c12 (stereo not shown) | cell-free assay |  |  |  | 10 µM | remaining signal | 94%
Nc1ncnc2occ(-c3ccc(NC(=O)Nc4cc(C(F)(F)F)ccc4F)cc3)c12 | cell-free assay | inhibitor |  |  | 20 µM | remaining signal | 16%
Cc1cc(NC(=O)c2cccc3cc(-c4cccc5[nH]nc(N)c45)ccc23)ccc1F | enzyme activity | inhibitor |  |  | 0.1 µM | activity vs control | 87%
CN(c1ccnc(CNc2nc(Nc3ccc4c(c3)CC(=O)N4)ncc2C(F)(F)F)n1)S(C)(=O)=O | cell-free assay |  | competition with immobilised ligand |  | 1 µM | remaining binding | 49%
CCCCNc1ncc2c(-c3ccc(F)cc3)nn(C[C@H]3CC[C@H](N)CC3)c2n1 | target engagement in cells | inhibitor | chemoproteomics |  | 20 mM | inhibition | -1.9%
